rCAG binder: binds r(CAG) RNA repeats; r(CAG) RNA repeat, TO-PRO-1 dye displacement fluorescence; AID 651821; inhibition, % at 3 µM; 1.3% of 370,000 active;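 active = inhibition above the plate cutoff, the mean of all test compounds on that plate plus 3 SD, cut at about 35% in these data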;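 note: 0% = DMSO alone and 100% = 100 µM mitoxantrone as full dye displacement; higher means more dye released from RNA so lower well fluorescence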
mABHD4 FP: inhibitors of mouse ABHD4; Q8VD66; inhibition, % at 8.92 µM; 0.54% of 370,000 active; purified mABHD4, FP-Rh probe fluorescence polarization;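 active = inhibition exceeding the mean over every tested compound plus 3 SD, cut at about 30% in these data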;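 note: 0% = plate median of compound wells and 100% = S159A mutant with DMSO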
Target sequence (Q8VD66 whole entry, looked up): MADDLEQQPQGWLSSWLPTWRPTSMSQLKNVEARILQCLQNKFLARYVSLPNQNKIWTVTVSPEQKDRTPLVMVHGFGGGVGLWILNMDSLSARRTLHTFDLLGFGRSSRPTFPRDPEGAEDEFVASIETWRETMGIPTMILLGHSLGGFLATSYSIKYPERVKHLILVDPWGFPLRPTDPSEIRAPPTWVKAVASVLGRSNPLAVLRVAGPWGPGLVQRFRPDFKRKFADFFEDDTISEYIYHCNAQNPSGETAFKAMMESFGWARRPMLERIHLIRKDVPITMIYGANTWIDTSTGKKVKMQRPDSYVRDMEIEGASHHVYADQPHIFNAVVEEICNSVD
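Assay system: mouse ABHD4 enzyme, wild type / Also added: fluorescent activity-based probe FP-Rh / Doses: single nominal dose of 8.92 µM, 0.89% DMSO final / Timing: 45 min compound pre-incubation plus 60 min probe step, 25 °C / Signal: FP readout, ex 525 nm / em 598 nm / Control set: S159A mutant/DMSO as 100%, compound-well median as 0%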
TCR-CD3 inh: inhibitors of human TCR-CD3 interaction | inhibition, % at 9.4 µM | 0.37% of 360,000 active | TAMRA-labeled TCR probe fluorescence, biochemical; in the data active = inhibition above about 19%;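 note: recombinant mutant TCR 2C K166C tagged with TAMRA read by polarization; 0% = receptor in buffer alone and 100% = receptor with positive control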
PRMT1 inh: blocks human protein arginine methyltransferase 1; recombinant PRMT1, activity-based probe fluorescence polarization; Q99873; inhibition, % at 2.79 µM; 1.3% of 370,000 active;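 active = inhibition above about 21% made by adding two undisclosed values, limit read from the data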
SIAE primary: inhibitors of human sialic acid acetylesterase SIAE. Q9HAT2. SIAE FP-Rh probe binding, fluorescence polarization. inhibition, % at 9.66 µM. 0.69% of 370,000 active;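 active = inhibition above a cutoff: mean of compounds within the control limits plus 3 SD of those, cut at about 17% in these data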;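 note: 0% = plate median of compound wells and 100% = probe without SIAE protein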
rCAG bind conf: r(CAG) RNA repeat binding, confirmation | inhibition, % at 3 µM | 70% of 4,300 active | shares compounds with rCAG binder | AID 652065 | TO-PRO-1 dye displacement fluorescence;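 active = inhibition above a per-plate cutoff, the mean inhibition of sample wells plus 3 SD, cut at about 35% in these data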;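 note: loss of TO-PRO-1 fluorescence as compound displaces dye from 1x1 AA loop RNA; 0% = DMSO only wells and 100% = 100 µM mitoxantrone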
DNA CAG counter: counter-screen for rCAG RNA binders: DNA CAG dye complex inhibitors; shares compounds with rCAG binder; d(CAG) DNA oligo TO-PRO-1 dye displacement, fluorescence; AID 652068; inhibition, % at 3 µM; 94% of 4,300 active;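 active = inhibition above its plate's cutoff, the mean test-well inhibition plus 3 SD, cut at about 4.8% in these data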;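 note: 0% = DNA dye mix with DMSO and 100% = 100 µM mitoxantrone; hits displace the dye from DNA and so lower well fluorescence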
Starred values were filed as active, the others as inactive. Shown are actives, neighbours in structure and some others; about 3.3% of the full set was active somewhere.

What do the screens show for `O=C(Nc1cccc(Cl)c1Cl)c1csc([C@H]2C[C@H](O)[C@@H](CO)O2)n1`?
rCAG binder: 2.0; mABHD4 FP: -2.2; TCR-CD3 inh: -4.1; PRMT1 inh: 6.9; SIAE primary: -1.2

Results for NC(=S)N/N=C/c1ccc(-c2cccc([N+](=O)[O-])c2)o1 ?
rCAG binder: 10.6; mABHD4 FP: 3.4; TCR-CD3 inh: 2.9; PRMT1 inh: 5.1; SIAE primary: 1.7

How did Cc1ccc(NC(=O)Cn2c(=O)oc3cc(S(=O)(=O)N4CCC(C)CC4)ccc32)cc1C do in these assays?
rCAG binder: 46.0*; mABHD4 FP: -9.4; TCR-CD3 inh: 2.1; PRMT1 inh: 1.7; SIAE primary: -22.4; rCAG bind conf: 36.0*; DNA CAG counter: 14.9*

How did CCN(CC)S(=O)(=O)c1ccc(C(=O)Nc2nnc(NC(=S)Nc3ccccc3)s2)cc1 do in these assays?
rCAG binder: 60.9*; mABHD4 FP: -23.0; TCR-CD3 inh: -17.1; PRMT1 inh: 1.7; SIAE primary: -64.6; rCAG bind conf: 64.5*; DNA CAG counter: 33.5*

How did COc1cc(/C=C2\SC(=S)N(C(Cc3ccccc3)C(=O)O)C2=O)ccc1O (stereo unspecified) do in these assays?
rCAG binder: 45.4*; mABHD4 FP: -210.8; TCR-CD3 inh: -88.5; PRMT1 inh: 12.6; SIAE primary: -153.5; rCAG bind conf: 33.5; DNA CAG counter: 7.9*

Results for Cc1cc(-n2c(=S)sc3c(=O)n(-c4ccc(F)cc4)c(SCC(=O)O)nc32)ccc1Cl ?
rCAG binder: 48.4*; mABHD4 FP: 4.4; TCR-CD3 inh: 4.2; PRMT1 inh: 1.3; SIAE primary: -6.0; rCAG bind conf: 38.1*; DNA CAG counter: 11.9*

Results for O=C(O)c1cccc(-n2cccc2/C=N/O)c1 ?
rCAG binder: -0.2; mABHD4 FP: 4.3; TCR-CD3 inh: 0.2; PRMT1 inh: 0.1; SIAE primary: 1.5

Results for COc1cccc(C2c3[nH]c4ccccc4c3C[C@H]3C(=O)N(c4ccccc4C(=O)N4CCC[C@H]4C(=O)O)C(=O)N23)c1 (stereo partly specified) ?
rCAG binder: 31.2; mABHD4 FP: -13.4; TCR-CD3 inh: 9.6; PRMT1 inh: 0.1; SIAE primary: -23.5

How did CCOC(=O)C1=C(C)N=c2s/c(=C\c3cc(OC)c(OC)c(OC)c3)c(=O)n2C1/C=C/c1ccccc1 (stereo unspecified) do in these assays?
rCAG binder: 5.8; mABHD4 FP: 4.6; TCR-CD3 inh: -1.2; PRMT1 inh: -0.5; SIAE primary: 0.8

What do the screens show for `O=C(CCCN1C(=O)/C(=C\c2cccs2)SC1=S)Nc1ccccc1O`?
rCAG binder: 6.2; mABHD4 FP: -4.6; TCR-CD3 inh: 10.6; PRMT1 inh: -5.1; SIAE primary: -4.5

What do the screens show for `Cc1ccc(/C=N/NC(=O)C2COc3ccccc3O2)s1` (stereo unspecified)?
rCAG binder: 1.6; mABHD4 FP: 2.3; TCR-CD3 inh: -6.1; PRMT1 inh: 3.2; SIAE primary: -8.0

Results for Cc1ccc(-c2nc(C3CCCN(S(=O)(=O)c4cccs4)C3)no2)cc1 (stereo unspecified) ?
rCAG binder: 3.1; mABHD4 FP: -2.3; PRMT1 inh: -0.6; SIAE primary: 1.8

What do the screens show for `O=C(OC12CCCN(C1)/C(=C/c1ccncc1)C2)c1ccc(Cl)cc1` (stereo unspecified)?
rCAG binder: 2.8; mABHD4 FP: 6.3; PRMT1 inh: 2.3; SIAE primary: 3.4

Results for NCCNC(=O)Cn1c(=O)c2c3c(sc2n(Cc2ccccc2)c1=O)CCCC3 ?
rCAG binder: 14.7; mABHD4 FP: 2.7; TCR-CD3 inh: 1.0; PRMT1 inh: 0.3; SIAE primary: -1.1

Screening results as filed in PubChem BioAssay.
